The source of these data is ChEMBL document CHEMBL1772943, “Potent, selective, and orally available benzoisothiazolone phosphomannose isomerase inhibitors as probes for congenital disorder of glycosylation Ia” (J Med Chem, 2011).

In brackets after ≈: the same amount, converted by molar mass.

One data set has as its target T1, Phosphomannomutase 2 (Homo sapiens, UniProt O15305).
T1 sequence (O15305 whole entry): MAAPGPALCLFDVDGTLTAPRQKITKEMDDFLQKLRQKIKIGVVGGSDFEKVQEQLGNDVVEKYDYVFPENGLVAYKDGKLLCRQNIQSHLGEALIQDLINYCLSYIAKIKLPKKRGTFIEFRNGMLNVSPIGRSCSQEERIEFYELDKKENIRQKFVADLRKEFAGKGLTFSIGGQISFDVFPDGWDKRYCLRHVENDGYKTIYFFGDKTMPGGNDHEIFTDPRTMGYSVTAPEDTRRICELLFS
Description: Inhibition of human purified PMM2.

In data set [1] the target is T2, Mannose-6-phosphate isomerase (Homo sapiens, UniProt P34949).
T2 sequence (P34949 whole entry): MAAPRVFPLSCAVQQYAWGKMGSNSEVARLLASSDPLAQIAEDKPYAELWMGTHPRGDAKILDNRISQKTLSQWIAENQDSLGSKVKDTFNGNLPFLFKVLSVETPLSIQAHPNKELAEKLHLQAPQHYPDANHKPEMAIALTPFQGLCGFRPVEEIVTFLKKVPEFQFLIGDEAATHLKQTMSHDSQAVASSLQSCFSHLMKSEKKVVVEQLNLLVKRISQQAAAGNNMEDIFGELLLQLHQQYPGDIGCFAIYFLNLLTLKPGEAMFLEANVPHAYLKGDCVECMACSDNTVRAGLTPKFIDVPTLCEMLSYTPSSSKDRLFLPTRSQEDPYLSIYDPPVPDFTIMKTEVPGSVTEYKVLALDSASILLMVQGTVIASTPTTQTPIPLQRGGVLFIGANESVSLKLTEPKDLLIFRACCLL
Description: Inhibition of human purified phosphomannose isomerase.

Data set [2] in a line: Cmax in C57BL/6 mouse at 20 mg/kg, po. It is filed as ADME, organism-based. On the set-up: dose 20 mg/kg, route oral. Particulars: in vivo. The gist of the method:
(§1)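 C57BL/6 mice, n=3 per dose, given single oral dose of 20 mg/kg (5 mg/kg IV arm run in parallel). Animals sacrificed for blood at 0.5, 1, 2, 4 and 6 hr after oral dosing; plasma separated by centrifugation, stored at -20°C, extracted with 2-fold excess acetonitrile, vortexed 3 min, centrifuged 15 min (7500g), supernatant quantified by LCMS.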

Data set [3] in a line: Solubility of the compound at pH 7.4. It is filed as physicochemical. The settings on record: buffer.
A further data set relates to Mus musculus. Description: Oral bioavailability in C57BL/6 mouse at 20 mg/kg. It is filed as ADME, organism-based. Particulars: in vivo. The method in brief: (§2)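 C57BL/6 mice, n=3 per dose, dosed 5 mg/kg IV and 20 mg/kg PO. Blood collected at PO 0.5, 1, 2, 4, 6 hr and IV 10 min, 0.5, 1, 2, 4, 6 hr. Plasma separated by centrifugation, stored at -20°C, extracted with 2-fold excess acetonitrile (vortex 3 min, 15 min at 7500g), supernatant analysed by LCMS.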

A short description of the next data set: in vivo. The settings on record: C57BL/6, mouse, po, 20 mg/kg.
A short description of data set [4]: AUC (0 to t) in C57BL/6 mouse at 20 mg/kg, po. The format is ADME, organism-based. On the set-up: dose 20 mg/kg, route oral. Particulars: plasma. The method in brief: as §1
A further data set concerns HeLa. As to the kind of experiment: Cytotoxicity against human HeLa cells at 12.5 to 100 uM after 2 hrs. It is filed as cell-based. The gist of the method: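 HeLa cells at 70% confluency were preincubated with compound for 2 h at 37°C. They were then labelled with 50 μCi/mL ³H-mannose and 5 μCi/mL ³⁵S-Met/Cys for 1 h at 37°C, washed, and lysed in 10 mM Tris pH 7.4 with 1% NP-40. Proteins were precipitated with 10% TCA. ³⁵S incorporation read protein synthesis and toxicity; DMSO-treated cells served as the reference.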

Data set [5] in a line: Metabolic stability of the compound in mouse liver microsomes assessed as compound remaining at 10 uM after 1 hr by LC/MS/MS analysis. The format is ADME, Microsome. Particulars: read-out: Stability. The gist of the method: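 Mouse liver microsomes at 0.5 mg/ml, test article at 10 μM, duplicate, 37 °C. Aliquots at t=0 and t=1 h; % parent remaining by LC/MS/MS. Positive control phenacetin conversion to acetaminophen; negative control NADPH-deficient mixture.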
On the technique in general: Liver microsomes are a subcellular fraction often used to study metabolism.

The next data set relates to Liver. As to the kind of experiment: Metabolic stability of the compound in rat liver S9 fraction at 10 uM after 2 hrs by LCMS analysis in presence of GSH transferase. It is filed as ADME, subcellular. Particulars: s9, 2 h. The gist of the method:
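The reaction was quenched by acetonitrile precipitation, and the supernatant was dried and reconstituted. Positive-ion electrospray LCMS tracked parent compound and GSH conjugates. Run in triplicate, with diclofenac as positive control.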

Data set [6] is described as follows: Metabolic stability of the compound in mouse plasma assessed as compound remaining at 10 uM after 3 hrs by LC/MS/MS analysis. The format is ADME, cell-free. The settings on record: read-out: Stability. The gist of the method: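 Fresh mouse plasma with test article at 10 μM, run in duplicate at 37 °C. Sampled at t=0 and t=3 h; % parent remaining quantified by LC/MS/MS.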

Data set [7] is described as follows: Half life in C57BL/6 mouse at 20 mg/kg, po. It is filed as ADME, organism-based. On the set-up: dose 20 mg/kg, route oral. The settings on record: in vivo. The gist of the method: as §2
A short description of data set [8]: Inhibition of human purified phosphomannose isomerase.

Usually IC50 stands for the concentration at which inhibition is half-maximal. A lower IC50 goes with greater potency in that assay. `CN(C)c1cccc(-n2sc3ccccc3c2=O)c1` returned an IC50 on Phosphomannomutase 2 above 20 µM.

`O=c1c2ccccc2sn1-c1cccc(I)c1`: the IC50 on Phosphomannomutase 2 is above 20 µM.

In data set [1], `NC(=O)C1(NC(=O)CCCSc2ccc(Cl)cc2Cl)Cc2ccccc2C1` displayed an IC50 of 14 µM.

In the case of `O=c1c2cc(F)ccc2sn1-c1ccc(F)cc1`, the IC50 on Phosphomannomutase 2 is above 80 µM.

`O=c1c2ccccc2sn1-c1ccc(Cl)cc1`: on Phosphomannomutase 2, the IC50 was above 20 µM.

Take `Cc1cccc(-n2sc3ccccc3c2=O)c1`: at Phosphomannomutase 2, the concentration for half-maximal inhibition (IC50) was above 20 µM.

On Phosphomannomutase 2, `COc1cccc(-n2sc3ccccc3c2=O)c1` came in with an IC50 above 10 µM.

On to `CCOC(=O)c1ccc(-n2sc3ccccc3c2=O)cc1`, for which the half-inhibitory concentration (IC50) at Phosphomannomutase 2 is above 20 µM.

Regarding `O=c1c2ccccc2sn1-c1cccc(Cl)c1`, at Phosphomannomutase 2, the IC50 was above 20 µM.

Broadly, the Cmax is the maximum level reached in the sampled fluid or tissue. As a reminder, the solubility is how much of the substance goes into solution per volume. In general, Tmax refers to the time at which the peak concentration occurs. For orientation: AUC(0-t) means the area under the concentration-time curve up to a stated or last time point. What is called half-life is the time in which the quantity being followed falls by half. As to `O=c1c2cc(F)ccc2sn1-c1ccccc1`, in data set [2], the concentration peaked (Cmax) at 162 nM. Besides, the solubility in data set [3] was 3.8 µg/mL (≈ 15.5 µM). Also, in the data set with Mus musculus, the F was found to be 35%. Further, the Tmax in “in vivo” was 0.75 h. In addition, the AUC(0-t) in data set [4] was found to be 0.305 µM·h. In addition, the Activity result in the data set with HeLa was “Non-toxic”. In addition, the remaining at 1 h, 10 µM in data set [5] came out at 85%. In addition, on Phosphomannomutase 2, the IC50 was above 80 µM. Moreover, in the data set with Liver, the Stability entry is on record as “Stable”. For the same compound, the remaining at 3 h, 10 µM in data set [6] worked out at 99%. For the same compound, the half-life in data set [7] was 1.3 h.

On to `Cc1ccc(C)c(N2Cc3ccccc3C2=O)c1`, for which the IC50 in data set [1] is above 10 µM.

With `O=c1c2ccccc2sn1-c1ccc2ccccc2c1`, the IC50 at Phosphomannomutase 2 is above 20 µM.

Consider `Cc1ccc(-n2sc3ccccc3c2=O)cc1`, for which the IC50 in [1] was 5.2 µM; against Phosphomannomutase 2, above 20 µM.

Regarding `CN(C)c1ccc(-n2sc3ccccc3c2=O)cc1`, the half-maximal inhibitory concentration (IC50) in data set [1] was found to be 1.9 µM; at Phosphomannomutase 2, 13.3 µM.

Compound `O=c1c2cc(F)ccc2sn1-c1ccccc1F` displayed an IC50 at Phosphomannomutase 2 above 20 µM.

In turn, `NC(=O)C1(NC(=O)CCCNc2ccc(Cl)cc2Cl)Cc2ccccc2C1` came in with an IC50 in data set [1] of 50 µM.

Take `O=c1c2cc(F)ccc2sn1-c1ccc(Cl)cc1`: the IC50 against Phosphomannomutase 2 was above 20 µM.

As to `O=c1c2ccccc2sn1-c1cccc(C(F)(F)F)c1`, half-maximal inhibition against Phosphomannomutase 2 (IC50) was put at 13.9 µM.

`Cc1ccc(C)c(-n2sc3cc(F)ccc3c2=O)c1` gave a solubility in [3] of 22.5 µg/mL (≈ 82.3 µM). Further, in data set [1], the IC50 was determined as 1 µM. The remaining at 1 h, 10 µM in data set [5] was 82.3%. In addition, the remaining at 3 h, 10 µM in [6] amounted to 48%.

The compound `CC(C)(C)c1ccc(-n2sc3ccccc3c2=O)cc1` had a solubility in [3] of 2.5 µg/mL (≈ 8.82 µM). Further, in the data set on HeLa, the Activity entry is given as “Non-toxic”. Moreover, the remaining at 1 h, 10 µM in [5] turned out to be 62%. This compound also came in with an IC50 against Phosphomannomutase 2 above 20 µM. The remaining at 3 h, 10 µM in data set [6] was 10%.

In the case of `O=c1c2ccccc2sn1-c1ccc(C(F)(F)F)cc1`, the IC50 (in [1]; on Phosphomannomutase 2) was above 20 µM throughout.

`Cc1ccc(C)c(-n2sc3ccccc3c2=O)c1`: the IC50 in [1] came out at 6.6 µM.

Compound `NC(=O)C1(NC(=O)CCCOc2ccc(Cl)cc2Cl)Cc2ccccc2C1` yielded an IC50 in data set [8] of 40 µM.

`O=C1c2ccccc2SC1c1ccccc1` (stereo not drawn): the concentration for half-maximal inhibition (IC50) in data set [1] was above 10 µM.

With `O=c1c2cc(F)ccc2sn1-c1cccc(F)c1`, the IC50 against Phosphomannomutase 2 is above 20 µM.

In data set [3], `Cc1ccc(C)c(-n2sc3ccc(F)cc3c2=O)c1` yielded a solubility of 11 µg/mL (≈ 40.2 µM). Also, in data set [5], the remaining at 1 h, 10 µM stood at 81%.

For `Cc1ccccc1-n1sc2cc(F)ccc2c1=O`, on Phosphomannomutase 2, the IC50 is above 20 µM.
